Blank lines part the entries; values can stand above or below the compound they belong to.
What was measured:
PARP12 = target: T1, PARP12 (Homo sapiens, UniProt Q9H0J9); conditions: in words; cited from earlier work
T1 sequence (Q9H0J9 484-698 limits assumed): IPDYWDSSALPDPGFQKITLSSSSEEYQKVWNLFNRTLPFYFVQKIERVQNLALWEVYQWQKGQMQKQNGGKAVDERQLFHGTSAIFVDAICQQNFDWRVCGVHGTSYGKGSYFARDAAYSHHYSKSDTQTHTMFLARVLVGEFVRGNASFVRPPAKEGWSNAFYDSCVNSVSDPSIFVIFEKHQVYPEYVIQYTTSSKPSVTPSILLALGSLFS

secreted IFN-β = assay: Interferon-β ELISA, CT-26 cells; format: cell-based, mouse; conditions: 300 nM, 16 h
How it was run: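 CT-26 cells were grown in RPMI-1640 + 10% FBS in 6-well plates. After 24 h, medium was replaced and cells were treated for 16 h with 300 nM test compound, with or without the covalent STING inhibitor H-151 (500 nM). Harvested medium was assayed for IFN-β with a mouse IFN-β ELISA kit. Statistics: one-way ANOVA.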

PARP7 protein levels = assay: Endogenous PARP7 protein levels in CT-26 cells; format: cell-based, mouse
[1] = test system: ISRE luciferase reporter (type I interferon); assay: ISRE luciferase assay in ISRE-Luc CT-26 cells; format: cell-based, mouse; conditions: 18 h, saturating doses
How it was run: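 ISRE-Luc CT-26 cells were made by lentiviral ISRE-luciferase transduction with 8 μg/mL polybrene and kept under 20 μg/mL puromycin. 1.0 × 10^4 ISRE-Luc or WT CT-26 cells were grown overnight. Test compound was serially diluted in DMSO, then in medium, and added for 18 h. Lysates were read by ONE-Glo luminescence (2 s integration), with the WT CT-26 signal subtracted as background. Curves were four-parameter fits.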

STAT1 and pSTAT1 = assay: STAT1 and pSTAT1; format: cell-based, mouse; conditions: CT-26 cells
How it was run: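 CT-26 cells at 75% confluency were treated with test compound at 0.01–1 μM for 16 h (dose-response) or at 0.3 μM over 0–24 h (time course); DMXAA (10 μg/ml, 1 h) served as positive control. Lysis buffer contained protease and phosphatase inhibitors plus 30 μM pan-PARP inhibitor. Bradford-normalized lysates were run on SDS-PAGE and nitrocellulose, probed for STAT1 and phospho-STAT1 Tyr701, detected by HRP chemiluminescence, and bands quantified densitometrically.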

[2] = test system: other PARP family members; assay: PASTA family-wide PARP inhibitor screening, other PARP family members; format: biochemical
PARP1 [3] = target: T2, PARP1 (Homo sapiens, UniProt P09874); conditions: in words; cited from earlier work
PARP2 = PARP2 (Homo sapiens, UniProt Q9UGN5); assay: PASTA biochemical PARP screening assay, PARP2; conditions: in words
PARP1 [4] = target: T2, PARP1; assay: PASTA biochemical PARP screening assay, PARP1; conditions: in words
PARP7 = target: T3, PARP7 (Homo sapiens, UniProt Q7Z3E1); assay: PASTA biochemical PARP screening assay, PARP7; conditions: in words
T3 sequence (Q7Z3E1 1-657): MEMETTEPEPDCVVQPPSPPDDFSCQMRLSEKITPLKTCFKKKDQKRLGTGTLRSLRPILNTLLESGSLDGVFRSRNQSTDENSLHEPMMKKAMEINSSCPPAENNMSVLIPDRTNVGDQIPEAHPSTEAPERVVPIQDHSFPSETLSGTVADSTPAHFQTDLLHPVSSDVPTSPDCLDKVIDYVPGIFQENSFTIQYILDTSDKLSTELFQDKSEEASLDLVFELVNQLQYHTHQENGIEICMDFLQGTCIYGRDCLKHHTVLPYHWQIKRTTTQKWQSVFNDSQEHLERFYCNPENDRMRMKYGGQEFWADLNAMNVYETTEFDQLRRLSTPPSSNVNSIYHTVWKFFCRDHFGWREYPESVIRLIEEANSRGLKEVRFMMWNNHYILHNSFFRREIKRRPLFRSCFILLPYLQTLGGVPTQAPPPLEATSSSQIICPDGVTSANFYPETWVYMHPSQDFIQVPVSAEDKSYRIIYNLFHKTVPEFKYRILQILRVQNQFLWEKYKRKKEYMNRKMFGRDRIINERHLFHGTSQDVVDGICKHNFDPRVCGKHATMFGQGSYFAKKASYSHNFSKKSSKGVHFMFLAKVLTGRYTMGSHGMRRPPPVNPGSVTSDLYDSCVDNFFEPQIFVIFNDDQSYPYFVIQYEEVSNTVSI

[5] = test system: STING signaling (STING, pTBK1, pIRF3); assay: STING, pTBK1 and pIRF3 western blot in CT-26 cells; format: cell-based, mouse
How it was run: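 Lysates were made in HEPES/Triton buffer with TCEP, protease and phosphatase inhibitors and 30 μM pan-PARP inhibitor, normalized by Bradford, and run on SDS-PAGE and nitrocellulose. Blots were probed overnight at 4°C for STING, phospho-TBK1 Ser172 and phospho-IRF3 Ser396 (1:1000 for both phospho antibodies), with tubulin as loading control, and read by HRP chemiluminescence.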

[6] = test system: CYP1A1 mRNA (AHR target gene); assay: CYP1A1 mRNA levels in MEFs; format: cell-based, mouse; conditions: PARP7−/− MEFs, 1 nM TCDD
[7] = increasing concentrations, 16 h

T2 sequence (P09874 whole entry): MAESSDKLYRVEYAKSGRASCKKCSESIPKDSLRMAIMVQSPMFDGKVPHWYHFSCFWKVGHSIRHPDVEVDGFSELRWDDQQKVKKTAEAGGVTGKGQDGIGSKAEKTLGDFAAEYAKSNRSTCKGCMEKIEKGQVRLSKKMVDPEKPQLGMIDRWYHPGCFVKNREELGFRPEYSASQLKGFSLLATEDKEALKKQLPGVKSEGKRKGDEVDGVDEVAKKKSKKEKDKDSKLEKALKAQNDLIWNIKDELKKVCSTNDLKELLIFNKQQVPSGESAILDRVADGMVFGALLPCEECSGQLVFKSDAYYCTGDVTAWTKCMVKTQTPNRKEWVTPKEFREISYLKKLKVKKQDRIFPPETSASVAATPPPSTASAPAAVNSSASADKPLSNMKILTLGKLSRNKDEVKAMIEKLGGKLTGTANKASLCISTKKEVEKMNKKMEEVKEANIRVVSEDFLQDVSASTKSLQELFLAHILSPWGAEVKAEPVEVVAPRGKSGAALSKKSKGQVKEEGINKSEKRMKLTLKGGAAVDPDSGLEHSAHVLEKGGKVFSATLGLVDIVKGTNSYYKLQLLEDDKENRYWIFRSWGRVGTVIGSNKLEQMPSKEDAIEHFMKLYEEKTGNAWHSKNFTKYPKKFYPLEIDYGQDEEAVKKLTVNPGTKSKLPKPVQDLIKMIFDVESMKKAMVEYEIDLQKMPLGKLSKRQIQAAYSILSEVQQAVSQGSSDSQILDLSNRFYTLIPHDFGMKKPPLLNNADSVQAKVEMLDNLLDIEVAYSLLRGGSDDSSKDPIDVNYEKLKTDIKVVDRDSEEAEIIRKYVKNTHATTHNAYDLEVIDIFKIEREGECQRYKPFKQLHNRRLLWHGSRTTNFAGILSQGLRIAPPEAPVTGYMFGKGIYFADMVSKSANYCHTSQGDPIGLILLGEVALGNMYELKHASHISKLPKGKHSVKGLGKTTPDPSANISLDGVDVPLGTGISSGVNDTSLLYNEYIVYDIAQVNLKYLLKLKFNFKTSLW
Sequence of PARP2 (Q9UGN5 whole entry): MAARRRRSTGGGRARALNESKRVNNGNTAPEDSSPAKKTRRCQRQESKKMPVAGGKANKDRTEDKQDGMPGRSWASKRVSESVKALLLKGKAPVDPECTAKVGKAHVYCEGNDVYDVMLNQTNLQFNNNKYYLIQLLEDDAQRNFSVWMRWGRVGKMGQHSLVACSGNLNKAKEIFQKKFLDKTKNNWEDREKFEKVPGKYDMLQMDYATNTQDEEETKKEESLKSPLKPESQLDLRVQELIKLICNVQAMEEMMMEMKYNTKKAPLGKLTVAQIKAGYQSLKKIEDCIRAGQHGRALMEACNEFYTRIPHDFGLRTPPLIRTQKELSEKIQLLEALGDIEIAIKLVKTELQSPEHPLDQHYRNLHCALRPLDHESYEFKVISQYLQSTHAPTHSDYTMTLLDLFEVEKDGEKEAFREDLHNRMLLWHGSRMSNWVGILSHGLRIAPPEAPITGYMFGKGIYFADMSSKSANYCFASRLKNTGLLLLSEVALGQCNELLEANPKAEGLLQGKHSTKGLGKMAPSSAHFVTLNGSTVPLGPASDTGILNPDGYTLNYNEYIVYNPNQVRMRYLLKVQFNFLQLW

IC50 ([2]; read-out: IC50 most other PARP family members (does not inhibit up to)): > 3 µM
Compound: C[C@@H](COCCC(=O)N1CCN(c2ncc(C(F)(F)F)cn2)CC1)Nc1cn[nH]c(=O)c1C(F)(F)F [RBN-2397]
inhibition of PARP12, previous study (PARP12): double digit nanomolar inhibition
levels of secreted IFN-β (secreted IFN-β): to a greater extent than KMR-206
time of maximal PARP7 protein levels after addition (PARP7 protein levels; 0.3 μM time-course): ~ 16 h
endogenous PARP7 levels (PARP7 protein levels; [7]): dramatically increased
increase in PARP7 protein abundance compared to KMR-206 (PARP7 protein levels; saturating doses): 2 fold
magnitude of ISRE luciferase response compared to KMR-206 [1]: ~ 2 fold
time of noticeable increase in STAT1 (STAT1 and pSTAT1; 300 nM): 16 h
time of noticeable increase in pSTAT1 (STAT1 and pSTAT1; 300 nM): 4 h
STAT1 and pSTAT1 levels (STAT1 and pSTAT1; [7]): dose-dependently increased
inhibition of PARP1, previous study (PARP1 [3]): double digit nanomolar inhibition

potency against PARP2 (PARP2): double-digit nanomolar
potency against PARP1 (PARP1 [4]): double-digit nanomolar
potency against PARP7 (PARP7): double-digit nanomolar
Compound: N#Cc1ccc(N2CCN(C(=O)c3cc(Cc4n[nH]c(=O)c5ccccc45)ccc3F)CC2)nc1 [Phthal01]
fold more potent against PARP7 compared to all other PARP family members ([2]; other than PARP1 and PARP2): at least 12 fold

Compound: Cc1ccc2c(=O)c3cccc(CC(=O)O)c3oc2c1C [DMXAA, 5,6-Dimethylxanthenone-4-acetic Acid]
STING levels [5]: substantially decreased
pIRF3 [5]: robustly induced
pTBK1 [5]: robustly induced

Compound: Clc1cc2c(cc1Cl)Oc1cc(Cl)c(Cl)cc1O2 [TCDD, 2,3,7,8-tetrachlorodibenzo-p-dioxin]
CYP1A1 mRNA levels, TCDD alone [6]: robust induction of CYP1A1

From PMC9868104 (Cell chemical biology, 2022)
